The nature of data set [1]: Cytotoxicity against human 293T/ACE2 cells measured after 48 hrs by MTT assay. Type of data set: cell-based. The conditions noted are these: 293t/ace2, 48 h. The procedure, abridged: (§1)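 MTT assay on monolayers of 293T-ACE2 or Vero-E6 cells. Cells were rinsed with PBS and exposed to compound for 48 h, then given 0.5 mg/mL MTT for 4 h at 37 °C. Formazan was dissolved in DMSO and absorbance read at 570 nm.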

Data set [2] is described as follows: Selectivity index, ratio of CC50 for cytotoxicity against human 293T/ACE2 cells to IC50 for SARS-CoV-2 spike glycoprotein S inhibition. The conditions noted are these: read-out: Selectivity Index. Type of data set: toxicity, cell-based.
Data set [3] concerns Vero C1008. The experiment in a line: Cytotoxicity against African Green monkey Vero E6 cells measured after 48 hrs by MTT assay. Type of data set: cell-based. The conditions noted are these: chlorocebus sabaeus, vero c1008, 48 h. Summed up:
as §1
Background: Tetrazolium assays rely on reduction of a dye to a coloured formazan, in cell work by metabolically active cells.

The test system of data set [4] is Vero E6. The data set is described as follows: Inhibition of SARS-CoV-2 spike glycoprotein S2 in human HEK293T cells transfected with pAAV-IRES-GFP-SARS-CoV-2 S assessed as inhibition of membrane fusion to african green monkey Vero E6 cells […] pretreated at 2.5 to 20 uM for 30 mins measured after 24 hrs by cell-cell fusion based fluorescence microscopy. The settings on record: Severe acute respiratory syndrome-related coronavirus, dose 2.5-20 µM. The procedure, abridged: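 Effector HEK-293T cells were transfected with pAAV-IRES-GFP-SARS-CoV-2 S, or with empty pAAV-IRES-GFP as vehicle. They were pretreated with compound for 30 min and overlaid on Vero-E6 target cells seeded 6 h earlier (20,000/well). After 24 h, three random fields were imaged by fluorescence microscopy.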

The nature of data set [5]: Inhibition of SARS-CoV-2 spike glycoprotein S1 binding to human ACE2 receptor in co-transfected human HEK293T cells at 40 uM measured by Co-immunoprecipitation based Western blot assay. The format is cell-based, Severe acute respiratory syndrome-related coronavirus. The procedure, abridged: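 293T cells were co-transfected with ACE2-Flag and SARS-S plasmids, and total protein was extracted after 48 h. Lysates were immunoprecipitated overnight with protein A Sepharose and anti-Flag antibody (mouse IgG as control). Proteins were run on 10% PAGE and blotted with anti-Flag and anti-SARS-CoV-S antibodies plus an HRP secondary.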
(Immunoblotting shows a protein as a band on a membrane.)

The test system of data set [6] is Vero E6. The data set is described as follows: Antiviral activity against SARS-CoV-2 Wuhan-HU-1 infection on African green monkey Vero E6 cells assessed by viral nucleoprotein expression at 0.55 to 15 uM measured after 48 hrs by DAPI staining based indirect immunoflourescence microscopy relative to control. The settings on record: Severe acute respiratory syndrome-related coronavirus, dose 0.55-15 µM. Type of data set: functional, cell-based.

A short description of data set [7]: Binding affinity to SARS-CoV-2 spike glycoprotein S1 measured by Surface plasmon resonance. Further details: species or system Severe acute respiratory syndrome-related coronavirus; call rule not given here. The procedure, abridged: (§2)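 Compound was immobilised on the chip by photo-crosslinking. Recombinant SARS-CoV-2 S-trimer, S1 or S2 protein was injected at a series of concentrations in PBST (0.1% Tween 20, pH 7.4) at 4 °C. Binding lasted 600 s and dissociation 360 s, at 0.5 µL/s. The chip was regenerated with glycine-HCl pH 2.0.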
(In general: In SPR one partner is held on a chip, and binding of the other changes the refractive index at the surface.)

The nature of data set [8]: Antiviral activity against SARS-CoV-2 Wuhan-HU-1 preincubated for 1 hr with African green monkey VeroE6 cells assessed as inhibition of viral infection by measuring total RNA after 24 hrs by qPCR analysis. The conditions noted are these: Severe acute respiratory syndrome-related coronavirus, Wuhan-HU-1, Vero C1008. The format is functional, cell-based, Vero E6.
A short description of data set [9]: Binding affinity to SARS-CoV-2 spike glycoprotein S2 measured by Surface plasmon resonance. Set-up: species or system Severe acute respiratory syndrome-related coronavirus. Summed up:
as §2

Bounds are passed on as bounds.

`C[C@@H]1O[C@@H](O[C@H]2[C@H](O[C@H]3CC[C@]4(C)[C@H]5CC=C6[C@@H]7CC(C)(C)CC[C@]7(C(=O)NCc7ccccc7Cl)CC[C@@]6(C)[C@]5(C)CC[C@H]4C3(C)C)O[C@H](CO)[C@@H](O[C@@H]3O[C@@H](C)[C@H](O)[C@@H](O)[C@H]3O)[C@@H]2O)[C@H](O)[C@H](O)[C@H]1O` yielded a CC50 in data set [1] above 100 µM. Moreover, the selectivity ratio in [2] was above 15.8.
Compound `C[C@@H]1O[C@@H](O[C@H]2[C@H](O[C@H]3CC[C@]4(C)[C@H]5CC=C6[C@@H]7CC(C)(C)CC[C@]7(C(=O)NCc7ccccc7Br)CC[C@@]6(C)[C@]5(C)CC[C@H]4C3(C)C)O[C@H](CO)[C@@H](O[C@@H]3O[C@@H](C)[C@H](O)[C@@H](O)[C@H]3O)[C@@H]2O)[C@H](O)[C@H](O)[C@H]1O` showed a CC50 in [1] above 100 µM. For the same compound, the selectivity ratio in [2] was above 8.51.
Compound `C[C@@H]1O[C@@H](O[C@H]2[C@H](O[C@H]3CC[C@]4(C)[C@H]5CC=C6[C@@H]7CC(C)(C)CC[C@]7(C(=O)NCc7cccs7)CC[C@@]6(C)[C@]5(C)CC[C@H]4C3(C)C)O[C@H](CO)[C@@H](O[C@@H]3O[C@@H](C)[C@H](O)[C@@H](O)[C@H]3O)[C@@H]2O)[C@H](O)[C@H](O)[C@H]1O` registered a CC50 in data set [1] of 34.9 µM. In addition, the selectivity ratio in [2] worked out at 5.92.
For `C[C@@H]1O[C@@H](O[C@H]2[C@H](O[C@H]3CC[C@]4(C)[C@H]5CC=C6[C@@H]7CC(C)(C)CC[C@]7(C(=O)NCCCc7ccccc7)CC[C@@]6(C)[C@]5(C)CC[C@H]4C3(C)C)O[C@H](CO)[C@@H](O[C@@H]3O[C@@H](C)[C@H](O)[C@@H](O)[C@H]3O)[C@@H]2O)[C@H](O)[C@H](O)[C@H]1O`, in data set [1], the CC50 was above 100 µM. Further, the selectivity ratio in [2] is above 7.66.
The like results for `C[C@@H]1O[C@@H](O[C@H]2[C@H](O[C@H]3CC[C@]4(C)[C@H]5CC=C6[C@@H]7CC(C)(C)CC[C@]7(C(=O)Nc7ccccc7Cl)CC[C@@]6(C)[C@]5(C)CC[C@H]4C3(C)C)O[C@H](CO)[C@@H](O[C@@H]3O[C@@H](C)[C@H](O)[C@@H](O)[C@H]3O)[C@@H]2O)[C@H](O)[C@H](O)[C@H]1O` were, in that order, 31.7 µM and 5.06.
In the case of `C[C@@H]1O[C@@H](O[C@H]2[C@H](O[C@H]3CC[C@]4(C)[C@H]5CC=C6[C@@H]7CC(C)(C)CC[C@]7(C(=O)OCc7ccccc7)CC[C@@]6(C)[C@]5(C)CC[C@H]4C3(C)C)O[C@H](CO)[C@@H](O[C@@H]3O[C@@H](C)[C@H](O)[C@@H](O)[C@H]3O)[C@@H]2O)[C@H](O)[C@H](O)[C@H]1O`, the CC50 in data set [1] stood at 21.6 µM. Further, in [2], the selectivity ratio was found to be 1.29.
The like results for `C[C@@H]1O[C@@H](O[C@H]2[C@H](O[C@H]3CC[C@]4(C)[C@H]5CC=C6[C@@H]7CC(C)(C)CC[C@]7(C(=O)NCCc7ccccc7)CC[C@@]6(C)[C@]5(C)CC[C@H]4C3(C)C)O[C@H](CO)[C@@H](O[C@@H]3O[C@@H](C)[C@H](O)[C@@H](O)[C@H]3O)[C@@H]2O)[C@H](O)[C@H](O)[C@H]1O` were, in that order, above 100 µM and above 13.6.
The matching figures for `C[C@@H]1O[C@@H](O[C@H]2[C@H](O[C@H]3CC[C@]4(C)[C@H]5CC=C6[C@@H]7CC(C)(C)CC[C@]7(C(=O)N(C)Cc7ccccc7)CC[C@@]6(C)[C@]5(C)CC[C@H]4C3(C)C)O[C@H](CO)[C@@H](O[C@@H]3O[C@@H](C)[C@H](O)[C@@H](O)[C@H]3O)[C@@H]2O)[C@H](O)[C@H](O)[C@H]1O`: 37.6 µM and 4.84.
`C[C@@H]1O[C@@H](O[C@H]2[C@H](O[C@H]3CC[C@]4(C)[C@H]5CC=C6[C@@H]7CC(C)(C)CC[C@]7(C(=O)NCc7ccccc7F)CC[C@@]6(C)[C@]5(C)CC[C@H]4C3(C)C)O[C@H](CO)[C@@H](O[C@@H]3O[C@@H](C)[C@H](O)[C@@H](O)[C@H]3O)[C@@H]2O)[C@H](O)[C@H](O)[C@H]1O` returned a CC50 in data set [1] above 100 µM. Moreover, the selectivity ratio in [2] is above 17.6.
For the compound `COc1cccc(NC(=O)[C@]23CCC(C)(C)C[C@H]2C2=CC[C@@H]4[C@@]5(C)CC[C@H](O[C@@H]6O[C@H](CO)[C@@H](O[C@@H]7O[C@@H](C)[C@H](O)[C@@H](O)[C@H]7O)[C@H](O)[C@H]6O[C@@H]6O[C@@H](C)[C@H](O)[C@@H](O)[C@H]6O)C(C)(C)[C@@H]5CC[C@@]4(C)[C@]2(C)CC3)c1`, in data set [1], the CC50 was above 100 µM. For the same compound, the selectivity ratio in data set [2] was above 12.
In the case of `O=C(/C=C/c1ccc(O)c2oc(-c3ccc(O)c(O)c3)cc12)O[C@H](Cc1ccc(O)c(O)c1)C(=O)O`, the cytotoxic concentration (CC50) in [1] is above 100 µM. Moreover, the selectivity ratio in data set [2] is above 26.
`C[C@@H]1O[C@@H](O[C@H]2[C@H](O[C@H]3CC[C@]4(C)[C@H]5CC=C6[C@@H]7CC(C)(C)CC[C@]7(C(=O)Nc7ccccc7)CC[C@@]6(C)[C@]5(C)CC[C@H]4C3(C)C)O[C@H](CO)[C@@H](O[C@@H]3O[C@@H](C)[C@H](O)[C@@H](O)[C@H]3O)[C@@H]2O)[C@H](O)[C@H](O)[C@H]1O` came in with a cytotoxic concentration (CC50) in data set [1] of 33.5 µM. Further, in [2], the selectivity ratio was 1.85.
With `C[C@@H]1O[C@@H](O[C@H]2[C@H](O[C@H]3CC[C@]4(C)[C@H]5CC=C6[C@@H]7CC(C)(C)CC[C@]7(C(=O)NCc7ccccc7)CC[C@@]6(C)[C@]5(C)CC[C@H]4C3(C)C)O[C@H](CO)[C@@H](O[C@@H]3O[C@@H](C)[C@H](O)[C@@H](O)[C@H]3O)[C@@H]2O)[C@H](O)[C@H](O)[C@H]1O`, the Activity entry in [3] is “Non-Toxic”. Moreover, the inhibition result in [4] and in data set [6] was “Dose-Dependent Effect” in each case. The Kd entry in [5] is “Active”; in data set [7] it was 3690 µM; in [9], 2.16 µM. For the same compound, the CC50 in [1] was above 100 µM. Besides, the selectivity ratio in data set [2] was above 22.9. Also, in data set [8], the IC50 turned out to be 0.97 µM.
For the compound `COc1ccc(NC(=O)[C@]23CCC(C)(C)C[C@H]2C2=CC[C@@H]4[C@@]5(C)CC[C@H](O[C@@H]6O[C@H](CO)[C@@H](O[C@@H]7O[C@@H](C)[C@H](O)[C@@H](O)[C@H]7O)[C@H](O)[C@H]6O[C@@H]6O[C@@H](C)[C@H](O)[C@@H](O)[C@H]6O)C(C)(C)[C@@H]5CC[C@@]4(C)[C@]2(C)CC3)cc1`, the CC50 in data set [1] was above 100 µM. Besides, the selectivity ratio in data set [2] was above 10.
In [1], `COc1ccccc1CNC(=O)[C@]12CCC(C)(C)C[C@H]1C1=CC[C@@H]3[C@@]4(C)CC[C@H](O[C@@H]5O[C@H](CO)[C@@H](O[C@@H]6O[C@@H](C)[C@H](O)[C@@H](O)[C@H]6O)[C@H](O)[C@H]5O[C@@H]5O[C@@H](C)[C@H](O)[C@@H](O)[C@H]5O)C(C)(C)[C@@H]4CC[C@@]3(C)[C@]1(C)CC2` displayed a CC50 of 33.4 µM. Moreover, the selectivity ratio in data set [2] is 2.
For the compound `COc1ccccc1NC(=O)[C@]12CCC(C)(C)C[C@H]1C1=CC[C@@H]3[C@@]4(C)CC[C@H](O[C@@H]5O[C@H](CO)[C@@H](O[C@@H]6O[C@@H](C)[C@H](O)[C@@H](O)[C@H]6O)[C@H](O)[C@H]5O[C@@H]5O[C@@H](C)[C@H](O)[C@@H](O)[C@H]5O)C(C)(C)[C@@H]4CC[C@@]3(C)[C@]1(C)CC2`, the CC50 in data set [1] is 31.2 µM. Besides, in [2], the selectivity ratio stood at 5.64.

The CC50 is the concentration giving 50% cytotoxicity. One may read the Kd as the constant that tells how readily two partners part at equilibrium. The IC50 is the concentration that gives 50% inhibition.

These data come from ChEMBL document CHEMBL4811231, “Discovery and structural optimization of 3-O-β-chacotriosyl oleanane-type triterpenoids as potent entry inhibitors of SARS-CoV-2 virus infections” (Eur J Med Chem, 2021).
